Tests used:
Mus musculus [1] = test: 5 HTP (5-hydroxytryptophan) antagonism in mouse 0.5 hr after subcutaneous administration (0.003-0.1 dose range).; format: functional; details: sc
In short: (§1)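 Mice received drug sc over the stated dose range, then DL-5-hydroxytryptophan to induce head twitches. ED50 is the dose that cut the mean number of head twitches by 50% versus a saline-treated control group (N = 5-10). It was estimated graphically by the Litchfield method.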

Mus musculus [2] = test: Analgesic activity using PQW test, oral administration; format: functional
In short: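 Oral drug in mice, followed by phenylbenzoquinone-induced writhing. Analgesia is scored as fewer abdominal contractions in a group of five animals than in a control group. ED50 is the dose that reduces contractions by 50%, estimated graphically by the Litchfield method. Otherwise the percentage of animals showing analgesia is given.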

Mus musculus [3] = test: Analgesic activity in tail flick test, oral administration; format: functional
In short: (§2)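 Mouse tail-flick test against a noxious heat stimulus (D'Amour–Smith method), with drug given by the stated route. […] Where no exact ED50 was obtained, the percentage of animals showing analgesia is reported.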

Mus musculus [4] = test: Analgesic activity in tail flick test, subcutaneous administration; format: functional; in short: as §2
Opioid receptor [5] = target: T1, Opioid receptor (Rattus norvegicus, UniProt P33533+P34975+P33535); test: Inhibition of [3H]-Naloxone binding to rat brain membrane without NaCl
Opioid receptor [6] = target: T1, Opioid receptor; test: Inhibition of [3H]naloxone binding to rat brain membrane with 100 mM NaCl.
[7] = target: T2, Serotonin (5-HT) receptor (Homo sapiens) (UniProt P30939+P41595+Q13639+P28222+P46098+P08908+P28221+P28223+P28335+P28566+P34969+P50406+P47898+A5X5Y0+O95264+Q70Z44+Q8WXA8); test: Serotonin antagonism in guinea pig 6 h after subcutaneous administration.; format: functional, organism-based; details: Cavia porcellus; target entry is the homologue from another species
In short: (§3)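 Guinea pigs were protected against a lethal serotonin dose, per the cited Roemer and Weidmann method. Test substance was given subcutaneously or orally, as named in each line. Protection was assessed at the stated interval after dosing (0.5, 6 or 24 h). ED50 (mg/kg) was estimated graphically by the Litchfield method.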

[8] = target: T2, Serotonin (5-HT) receptor (Homo sapiens); test: Serotonin antagonism in guinea pig 0.5 hr after subcutaneous administration.; format: functional, organism-based; details: Cavia porcellus; target entry is the homologue from another species; in short: as §3
[9] = target: T2, Serotonin (5-HT) receptor (Homo sapiens); test: Serotonin antagonism in guinea pig 0.5 hr after oral administration.; format: functional, organism-based; details: Cavia porcellus; target entry is the homologue from another species; in short: as §3
[10] = target: T2, Serotonin (5-HT) receptor (Homo sapiens); test: Serotonin antagonism in guinea pig 24 hr after subcutaneous administration.; format: functional, organism-based; details: Cavia porcellus; target entry is the homologue from another species; in short: as §3
[11] = target: T2, Serotonin (5-HT) receptor (Homo sapiens); test: Serotonin antagonism in guinea pig 24 hr after oral administration.; format: functional, organism-based; details: Cavia porcellus; target entry is the homologue from another species; in short: as §3
[12] = target: T2, Serotonin (5-HT) receptor (Homo sapiens); test: Serotonin antagonism in guinea pig 6 hr after oral administration.; format: functional, organism-based; details: Cavia porcellus; target entry is the homologue from another species; in short: as §3
Mus musculus [13] = test: 5 HTP (5-hydroxytryptophan) antagonism in mouse 0.5 h after subcutaneous administration (0.03-0.1 dose range).; format: functional; details: sc; in short: as §1
[14] = Mus musculus, po, read-out: ED50
[15] = Mus musculus, Tail, po, read-out: ED50
[16] = Mus musculus, Tail, sc, read-out: ED50

SMILES	ED50 (Mus musculus [2]; [14]) [mg/kg]	ED50 (Mus musculus [3]; [15]) [mg/kg]	ED50 (Mus musculus [4]; [16]) [mg/kg]	further results
CN1CCC(=C2c3ccccc3CCc3sccc32)CC1 [PIZOTYLINE]				ED50 (Mus musculus [1]): 0.015 mg/kg
CC(C(=O)N(C1CCCCC1)C1CCCCC1)C1(O)CCN(CCc2ccccc2Cl)CC1.Cl (stereo not drawn)	< 56	> 100	> 56	
CN1CC[C@]23c4c5ccc(O)c4O[C@H]2[C@@H](O)C=C[C@H]3[C@H]1C5 [MORPHINE]	1.4	23	3.4	
CC(C(=O)N(C)C1CCCCC1)C1(O)CCN(CCc2ccccc2)CC1.Cl (stereo not drawn)	18	> 56	18	
C#CCN(C(=O)C(C)C1(O)CCN(CCc2ccccc2Cl)CC1)c1ccccc1OC.O=C(O)/C=C\C(=O)O (stereo not drawn)	0.56	5.4	0.13	IC50 (Opioid receptor [5]): 0.41 nM; IC50 (Opioid receptor [6]): 4.2 nM
CC(C(=O)N(C)C1CCCCC1)C1(O)CCN(CCc2ccccc2Cl)CC1 (stereo not drawn) [PIPRAMADOL]	10	100	3.8	
CCCCNC(=O)C(C)C1(O)CCN(CCc2ccccc2Cl)CC1 (stereo not drawn)	> 32	< 100	> 18	
CC(C(=O)N(C)C1CCCCC1)C1CCN(CCc2ccccc2Cl)CC1.Cl (stereo not drawn)	< 18	37	2.9	
COc1ccccc1N(C)C(=O)C(C)C1(O)CCN(CCc2ccccc2Cl)CC1.O=C(O)/C=C\C(=O)O (stereo not drawn)	18	> 18	0.68	IC50 (Opioid receptor [5]): 3.3 nM; IC50 (Opioid receptor [6]): 51 nM
CC(C(=O)N(C)C1CCCCC1)C1(O)CCN(C)CC1.Cl (stereo not drawn)	> 56	> 100	> 56	
CCCCC(C(=O)N(C)C1CCCCC1)C1(O)CCN(CCc2ccccc2Cl)CC1.O=C(O)/C=C/C(=O)O (stereo not drawn)	> 56	> 100	> 56	
CCOc1ccccc1N(CC)C(=O)C(C)C1(O)CCN(CCc2ccccc2Cl)CC1 (stereo not drawn)	1.8	10	0.26	IC50 (Opioid receptor [5]): 0.55 nM; IC50 (Opioid receptor [6]): 1.8 nM
C=CCN(C(=O)C(C)C1(O)CCN(CCc2ccccc2Cl)CC1)c1ccccc1OC.O=C(O)/C=C\C(=O)O (stereo not drawn)	0.56	7.6	0.09	IC50 (Opioid receptor [5]): 0.41 nM; IC50 (Opioid receptor [6]): 2.9 nM
COc1ccccc1NC(=O)C(C)C1(O)CCN(CCc2ccccc2Cl)CC1.O=C(O)/C=C/C(=O)O (stereo not drawn)	5.6		> 18	
CC(C(=O)N(C)c1cccc(O)c1)C1(O)CCN(CCc2ccccc2Cl)CC1.O=C(O)/C=C/C(=O)O (stereo not drawn)	> 18		> 56	
C=CCN1CCC(O)(C(C)C(=O)N(C)C2CCCCC2)CC1.O=C(O)/C=C/C(=O)O (stereo not drawn)	1		32	
CC(C(=O)N(C)c1ccc(Cl)cc1)C1(O)CCN(CCc2ccccc2Cl)CC1.O=C(O)/C=C/C(=O)O (stereo not drawn)	9.7	> 56	6.8	
Br.CCCCCCCN1CCC(O)(C(C)C(=O)N(C)C2CCCCC2)CC1 (stereo not drawn)	> 56	> 100	> 56	
Br.CC(C)C(C(=O)N(C)C1CCCCC1)C1(O)CCN(CCc2ccccc2Cl)CC1 (stereo not drawn)	< 56	> 100	> 56	
CN1CCC(=C2c3ccccc3C=Cc3ccccc32)CC1 [CYPROHEPTADINE]				ED50 (Mus musculus [1]): 0.015 mg/kg

SMILES	ED50 (Mus musculus [2]; [14]) [mg/kg]	ED50 (Mus musculus [3]; [15]) [mg/kg]	ED50 (Mus musculus [4]; [16]) [mg/kg]	further results
Cc1ccc(CCN2CCC(O)(C(C)C(=O)N(C)C3CCCCC3)CC2)cc1.Cl (stereo not drawn)	< 56	100	> 3.2	
CN(C(=O)CC1(O)CCN(CCc2ccccc2Cl)CC1)C1CCCCC1.Cl	> 18	< 56	> 3.2	
Br.COc1cccc(CCN2CCC(O)(C(C)C(=O)N(C)C3CCCCC3)CC2)c1 (stereo not drawn)	> 18		18	
CCCN(C(=O)C(C)C1(O)CCN(CCc2ccccc2Cl)CC1)C1CCCCC1 (stereo not drawn)	< 32	56	> 10	
CC(C(=O)N(C)C1CCCCC1)C1(O)CCN(CCc2ccccc2Cl)CC1 (stereo in doubt; 15)				ED50 [7]: 7 µg/kg; ED50 [8]: 0.015 mg/kg; ED50 [9]: 0.01 mg/kg; ED50 [10]: 0.028 mg/kg; ED50 [11]: 0.045 mg/kg; ED50 [12]: 9 µg/kg
CCC(=O)OC1(C(C)C(=O)N(C)C2CCCCC2)CCN(CCc2ccccc2Cl)CC1 (stereo not drawn)	< 56		< 3.2	
CCOc1ccccc1N(C)C(=O)C(C)C1(O)CCN(CCc2ccccc2Cl)CC1.O=C(O)/C=C/C(=O)O (stereo not drawn)	1.8	< 32	0.51	IC50 (Opioid receptor [5]): 0.98 nM; IC50 (Opioid receptor [6]): 10 nM
CN(C(=O)C1(C2(O)CCN(CCc3ccccc3Cl)CC2)CCCC1)C1CCCCC1.O=C(O)/C=C/C(=O)O	> 56	100	> 56	
CCCN(C(=O)C(C)C1(O)CCN(CCc2ccccc2Cl)CC1)c1ccccc1OC.O=C(O)/C=C/C(=O)O (stereo not drawn)	1.8	5.4	0.11	ED50 (Mus musculus [1]): 0.015 mg/kg; IC50 (Opioid receptor [5]): 0.51 nM; IC50 (Opioid receptor [6]): 0.66 nM
CCCCN(CCCC)C(=O)C(C)C1(O)CCN(CCc2ccccc2Cl)CC1.O=C(O)/C=C/C(=O)O (stereo not drawn)	< 30	< 100	< 50	
CC(C(=O)N(C1CCCCC1)C(C)(C)C)C1(O)CCN(CCc2ccccc2Cl)CC1.O=C(O)/C=C/C(=O)O (stereo not drawn)	< 56	> 56	> 10	
COc1ccccc1NC(=O)C(C)(C)C1(O)CCN(CCc2ccccc2Cl)CC1.Cl	< 56		> 32	
CCN(C(=O)C(C)(C)C1(O)CCN(CCc2ccccc2Cl)CC1)c1ccccc1OC.O=C(O)/C=C/C(=O)O	> 18	> 100	> 56	IC50 (Opioid receptor [5]): 7.5 nM; IC50 (Opioid receptor [6]): 35 nM
CC(C(=O)NC1CCCCC1)C1(O)CCN(CCc2ccccc2Cl)CC1.O=C(O)/C=C\C(=O)O (stereo not drawn)	> 56	< 56	> 3.2	
CCCN(C(=O)C(C)C1(OC(=O)CC)CCN(CCc2ccccc2Cl)CC1)c1ccccc1OC.O=C(O)/C=C\C(=O)O (stereo not drawn)	1	100	32	
C=CCN(C(=O)C(C)C1(O)CCN(CCc2ccccc2Cl)CC1)C1CCCCC1.O=C(O)/C=C\C(=O)O (stereo not drawn)	< 32		4	IC50 (Opioid receptor [5]): 2.4 nM; IC50 (Opioid receptor [6]): 20 nM
CN(C(=O)C1(C2(O)CCN(CCc3ccccc3Cl)CC2)CC1)C1CCCCC1.O=C(O)/C=C\C(=O)O	> 56		10	
CCN(C(=O)C(C)C1(O)CCN(CCc2ccccc2Cl)CC1)c1ccccc1OC.O=C(O)/C=C/C(=O)O (stereo not drawn)	56	4.9	0.07	ED50 (Mus musculus [13]): 0.07 mg/kg; IC50 (Opioid receptor [5]): 0.94 nM; IC50 (Opioid receptor [6]): 6.3 nM
CC(C(=O)N(C)C1CCCCC1)C1(O)CCN(CCc2ccccc2Cl)CC1.O=C(O)/C=C\C(=O)O (single isomer, unassigned; (-))				ED50 (Mus musculus [2]): 20 mg/kg; ED50 (Mus musculus [3]): 100 mg/kg; ED50 (Mus musculus [4]): 42 mg/kg

From ChEMBL document CHEMBL1122480, “Synthesis and pharmacological studies of 4,4-disubstituted piperidines: a new class of compounds with potent analgesic properties” (J Med Chem, 1983)
